# Measured values from ChEMBL document CHEMBL4316638, “Bioactive Meroterpenoids and Isocoumarins from the Mangrove-Derived Fungus Penicillium sp. TGM112” (J Nat Prod, 2019).
# Calls of active or inactive are those of the source. The rule behind the calls is not given here.
# Experiments:
# RAW264.7 = assay: Inhibition of LPS-induced nitric oxide production in mouse RAW264.7 cells preincubated for 30 mins followed by LPS-stimulation and measured after 24 hrs by Griess assay; type: functional, cell-based
# In short: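 RAW264.7 macrophages seeded at 50 000 cells/well and grown 24 h, then exposed to compound for 30 min at 37 °C before LPS (100 ng/mL) co-incubation for 24 h. Nitrite in supernatant measured by Griess reagent (10 min mixing), absorbance 540 nm. Compounds from 10 mM DMSO stocks; final DMSO ≤0.1%. Dexamethasone positive control. Triplicate runs; IC50 calculated.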
# Helicoverpa armigera = assay: Insecticidal activity against Helicoverpa armigera hubner measured every other day for 8 days starting from 2 days post dosing; type: functional, organism-based
# In short: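 Neonate H. armigera larvae fed artificial diet dosed with serial dilutions of compound (1 mg/mL in DMSO) at 200, 100, 50, 25 and 12.5 μL/well in six-well plates; three groups of three larvae, 3 replicates per treatment. Held at 25 ± 1 °C, 80% relative humidity. Dead larvae counted on days 2, 4, 6, 8. DMSO negative, azadirachtin positive, plain diet blank controls.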
# Caenorhabditis elegans = assay: Insecticidal activity against Caenorhabditis elegans measured at 12 […]; type: functional, organism-based
# In short: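 L1 C. elegans (30−40 worms/well) in S medium with E. coli OP50 and chloramphenicol, exposed to compound at 40, 20, 10, 5, 1 and 0 μg/mL diluted in filter-sterilized M-9; 3 replicates per treatment. Plates sealed, kept at 24 °C for 60 h in the dark; dead larvae counted at 12, 24, 36, 48, 60. M-9 negative control, levamisole 1 mg/mL positive control.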
# A549 = assay: Cytotoxicity against human A549 cells measured after 7 days by MTT assay; type: functional, cell-based
# HeLa = assay: Cytotoxicity against human HeLa cells measured after 7 days by MTT assay; type: functional, cell-based
# HepG2 = assay: Cytotoxicity against human HepG2 cells measured after 7 days by MTT assay; type: functional, cell-based
# Escherichia coli = assay: Antibacterial activity against Escherichia coli ATCC 25922 by microplate assay; type: functional, organism-based
# Staphylococcus aureus [1] = assay: Antibacterial activity against Staphylococcus aureus ATCC 25923 by microplate assay; type: functional, organism-based
# Staphylococcus aureus [2] = assay: Antibacterial activity against methicillin-resistant Staphylococcus aureus ATCC 33591 by microplate assay; type: functional, organism-based
# In short: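 MRSA (ATCC 33591) was one strain in a panel of six pathogenic bacteria: four general and two marine Vibrio. Assayed by the microplate method, with ciprofloxacin as positive control.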
# Bacillus cereus = assay: Antibacterial activity against Bacillus cereus ATCC 11778 by microplate assay; type: functional, organism-based
# Vibrio parahaemolyticus = assay: Antibacterial activity against Vibrio parahaemolyticus ATCC 17802 by microplate assay; type: functional, organism-based
# Vibrio alginolyticus = assay: Antibacterial activity against Vibrio alginolyticus ATCC 17749 by microplate assay; type: functional, organism-based; details: NBRC 15630 = ATCC 17749
SMILES,inhibition (RAW264.7),IC50 (Helicoverpa armigera),EC50 (Caenorhabditis elegans),Activity (A549),Activity (HeLa),Activity (HepG2),Activity (Escherichia coli),Activity (Staphylococcus aureus [1]),Activity (Staphylococcus aureus [2]),Activity (Bacillus cereus),Activity (Vibrio parahaemolyticus),Activity (Vibrio alginolyticus)
C=C1[C@@]23C(=O)O[C@H](C)[C@]24O[C@@]2(C(=C)[C@]5(C=CC(=O)OC5(C)C)C[C@@H](O)[C@]32C)[C@H](O)[C@@]1(C)OC4=O,inactive,200 µg/mL,9.9 µg/mL,inactive,inactive,inactive,inactive,inactive,inactive,inactive,inactive,inactive
C=C1[C@]2(CCC(=O)OC2(C)C)C[C@@H](OC(=O)/C(C)=C\C)[C@]2(C)[C@]34C(=O)O[C@H](C)[C@]35O[C@]12[C@H](OC(C)=O)[C@@](C)(OC5=O)C4=O,inactive,200 µg/mL,9.4 µg/mL,inactive,inactive,inactive,inactive,inactive,inactive,inactive,inactive,inactive
